The text below walks through data of PMC7423752 (Acta biomaterialia, 2020).

pIC50, pKd, pKi: −log10 of the molar value.

The conditions of series [1]: cited from earlier work.
Series [2] has as its system PSMA-positive prostate cancer C4–2 cells. Kind of series: Cellular uptake of the micelle in cell monolayers. In kind it is cell-based. Particulars: 0.5 and 1 h incubation. An outline of the steps: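 C4–2 cells seeded at 2×10^5 per well 24 h ahead. They were exposed at 37°C for 0.5 and 1 h to micelles with or without the PSMA ligand, or to free test compound. Cells were then PBS-washed and RIPA-lysed. Part of the lysate went to BCA protein assay; the rest was treated with 4N NaOH (RT, 1 h), neutralised with phosphate buffer and DCM-extracted. Uptake was normalised to total protein; mean ± SD, n = 3.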

Series [3] deals with PSMA. Particulars: read-out: Kd to PSMA; cited from earlier work.
In series [4] the test system is PSMA. Particulars: cited from earlier work.

Consider `CO[C@H]1C(=O)[C@]2(C)[C@@H](OC)C[C@H]3OC[C@@]3(OC(C)=O)[C@H]2[C@H](OC(=O)c2ccccc2)[C@]2(O)C[C@H](OC(=O)[C@H](O)[C@@H](NC(=O)OC(C)(C)C)c3ccccc3)C(C)=C1C2(C)C` [cabazitaxel, Cabazitaxel], for which the water solubility entry in series [1] is “very low”. Moreover, the “cellular uptake, rank among groups” value in series [2] is on record as “lowest uptake”.

`O=C(O)CCC(NC(=O)NC(CCC(=O)O)C(=O)O)C(=O)O` (centres unmarked) [DUPA, 2-[3-(1,3-dicarboxypropyl)ureido]pentanedioic acid]: the pKd at PSMA [3] is 7.85. Further, the pIC50 in the series with PSMA [4] (read-out: IC50 towards PSMA) is 7.33. For the same compound, at PSMA [4] (read-out: Ki towards PSMA), the pKi was 8.10.

The term pKd denotes −log10 of the Kd, conventionally taken in molar units. Broadly, the pIC50 is the negative decadic logarithm of the IC50, by convention in mol/L. As usually defined, the pKi is the Ki on a negative log10 scale, so that one unit is a factor of ten.
